Rows were chosen to be rich in hits. Some 9.8% of all compounds tested hit in one or more screens of this group.
Calpain2 inh = inhibitors of pig calpain II, primary screen, biochemical, fluorogenic peptide substrate, 1536-well. purified calpain II, 30 min. inhibition, % at 16 µM. actives 0.37% (n = 220,000). AID 1236, 2008;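 active = inhibition above about 50%, limit read from the data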
PMI activator = activators of human PMI, primary screen, biochemical, fluorescence intensity, near-Km mannose 6-phosphate; activation factor at 20 µM; AID 1214, 2008; purified human PMI, coupled resazurin fluorescence, 20 min; active compounds read high; 1 = vehicle control, 0 substrate-free wells; actives 0.005% (n = 190,000); Mannose-6-phosphate isomerase (Homo sapiens), P34949;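 active = activation factor of 2 or more at 20 µM, relative to plate controls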
Target sequence (P34949 whole entry, looked up): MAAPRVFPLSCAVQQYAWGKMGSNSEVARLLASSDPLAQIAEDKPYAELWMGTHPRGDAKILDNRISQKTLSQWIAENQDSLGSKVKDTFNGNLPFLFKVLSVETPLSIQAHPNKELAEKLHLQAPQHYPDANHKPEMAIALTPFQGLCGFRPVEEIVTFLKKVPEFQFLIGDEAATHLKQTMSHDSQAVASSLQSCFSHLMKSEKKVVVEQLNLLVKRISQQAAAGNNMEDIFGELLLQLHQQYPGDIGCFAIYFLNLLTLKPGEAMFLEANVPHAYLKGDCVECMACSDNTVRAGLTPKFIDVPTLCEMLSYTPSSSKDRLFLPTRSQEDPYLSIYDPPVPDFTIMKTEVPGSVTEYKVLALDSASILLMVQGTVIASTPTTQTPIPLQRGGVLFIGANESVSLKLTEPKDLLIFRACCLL
Rad51 HR inh = human RAD51 strand exchange inhibitors, primary screen, biochemical, fluorescence; inhibition, % at 10 µM; hRad51 DNA strand exchange, fluorescence dequenching; actives 0.085% (n = 200,000);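 active = inhibition above 40% at the single screening dose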
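material = hRad51 filaments on single-stranded DNA | timing = filaments 15 min 37 °C, then compound 30 min | signal = FRET fluorescence dequenching, excitation 485 nm, emission 520 nm | benchmarks = control wells and blank wells on each plate | evaluation = percent inhibition relative to plate controls and blanks | compound = 10 µM final, single point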
L major viab = Leishmania major promastigote growth inhibition, primary screen; Leishmania major promastigotes, resazurin fluorescence viability; inhibition, % at 10 µM; actives 9% (n = 200,000); AID 1063, 2008; in the data active = inhibition above about 50%;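 also: promastigotes grown with compound for 44 hours at 28 °C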
WT yeast gro inh = growth inhibition of WT strain, primary screen, mitochondrial fusion inhibitor project, WT and mutant strains, chemical genetic | inhibition, % at 10 µM | AID 1362, 2008 | mitochondrial fusion phenotypic screen | actives 2.1% (n = 190,000); in the data active = inhibition above about 58%; tested in S. cerevisiae
PMI act satM6P = human PMI activators, high substrate, primary screen, biochemical, fluorescence intensity, near-saturating mannose 6-phosphate. Mannose-6-phosphate isomerase (Homo sapiens), P34949. coupled PMI enzyme assay, resazurin fluorescence, 20 min; active compounds read high; 1 = untreated enzyme, 0 = substrate-free blank. activation factor at 20 µM. actives 0.34% (n = 190,000). AID 1216, 2008;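 active = activation factor of 2 or more at 20 µM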
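Technique: Diaphorase-driven resazurin-to-resorufin fluorescence, excitation 544, emission 590 nm | Assay system: Human PMI in coupled enzyme assay | Times: Enzyme reaction with compound 20 min at room temperature | Medium: HEPES-buffered pH 7.4 with magnesium and detergent | Reagent: Mannose-6-phosphate 1.0 mM (near-saturating) plus 0.22 mM NADP+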
Each line names hits and unclear results; the compound was inactive in the other large screens.

Oc1ccccc1C(=S)N1CCN(c2cccc(Cl)c2)CC1	none (no result: Rad51 HR inh)
CCOc1cc(/C=N/Nc2nc(-c3cccc(S(=O)(=O)N4CCCC4)c3)cs2)ccc1O	L major viab 92.6
Nc1cc(C(F)(F)F)ccc1Nc1ccccc1	none
C/C(=N\Nc1ccc(F)cc1F)c1ccc(N2CCOCC2)cc1	PMI act satM6P 2.4
O=C(CNc1cc(S(=O)(=O)N2CCOCC2)ccc1N1CCCC1)NCc1ccco1	none
CC1CCCC(NC(=O)CCNS(=O)(=O)c2ccc(Br)cc2)C1C (stereo not drawn)	none
O=C(CCNc1ccc(F)cc1)c1ccco1	L major viab 97
NCCc1nc(-c2ccccc2)cs1	none (no result: Rad51 HR inh)
N=c1n(CCN2CCOCC2)c2ccccc2n1CC(O)COc1ccccc1 (stereo not drawn)	none
CSc1cccc(NC(=S)N2CCC(N(C)C3CCCCC3C)CC2)c1 (stereo not drawn)	L major viab 82
COc1cccc(C(=O)OC2CCN(C)CC2)c1	none (no result: Rad51 HR inh)
O=C(CCSCCC(=O)Nc1c(F)c(F)c(F)c(F)c1F)Nc1c(F)c(F)c(F)c(F)c1F	none
O=C1CCc2cc(S(=O)(=O)NC(C(=O)N3CCN(c4ccccn4)CC3)c3ccccc3)ccc2N1 (stereo not drawn)	Rad51 HR inh 41
CCC(C)NCCOCCOc1ccc(F)cc1 (stereo not drawn)	L major viab 95
Cc1ccc2c(c1)oc(=O)n2CC(=O)c1ccccc1	none (no result: PMI activator, L major viab, WT yeast gro inh, PMI act satM6P)
CCC(C(=O)O)N1C(=O)C2CCCCC2C1=O (stereo not drawn)	none (no result: PMI activator, L major viab, WT yeast gro inh, PMI act satM6P)
CCO/C=C1/C(=O)N(C(C)=O)c2ccccc21	PMI act satM6P 2.6
Cc1ccc(NC(=S)NCC2CCN(C(C)c3ccccc3)C2)cc1C (stereo not drawn)	L major viab 82 (no result: Rad51 HR inh)
Cc1cc(N2CCCN(C)CC2)nc2cc(Cl)ccc12	L major viab 80
CN(CC(=O)NCc1ccncc1)S(=O)(=O)c1ccc2ccccc2c1	none
CC1CCCN(C(=O)C2CCN(CC(C)c3ccccc3)CC2)C1 (stereo not drawn)	none
O=C(O)CSCC(=O)N1CCN(S(=O)(=O)c2cc(Cl)cc(Cl)c2)CC1	none (no result: PMI activator, Rad51 HR inh, L major viab, WT yeast gro inh, PMI act satM6P)
COC(=O)c1ccc(Cn2c(O)c(N=NC(N)=S)c3ccccc32)o1	none (no result: PMI activator, Rad51 HR inh, L major viab, WT yeast gro inh, PMI act satM6P)
COc1cc2c(cc1OC)C(c1ccccc1)N(C(=O)CCl)CC2 (stereo not drawn)	L major viab 99
COCCNC(=O)c1ccc(CN2CCc3ccccc3C2)cc1	none
O=C(NCc1cccs1)c1cc(-c2ccncc2)nc2ccc(Br)cc12	none
Cc1ccc2cc3cc(C(=O)NCCCN4CCc5ccccc5C4)oc3nc2c1	L major viab 97
COc1cc(NC(=O)CSc2cc(C)c3cc(C)cc(C)c3n2)c(C(=O)O)cc1OC	none (no result: PMI activator, L major viab, WT yeast gro inh, PMI act satM6P)
CC(C)(O)C#Cc1ccc(CN2CCN(Cc3ccccc3)C(CCO)C2)s1 (stereo not drawn)	none
c1ccc(CN2CCN(Cc3nnc(-c4ccccc4)o3)CC2)cc1	L major viab 80
O=C(Nc1ncccn1)c1cc([N+](=O)[O-])cc([N+](=O)[O-])c1	L major viab 99
Cc1nn(Cc2cccc(C(=O)NC34CC5CC(CC(C5)C3)C4)c2)c(C)c1Br	L major viab 54
Cc1ccc(S(=O)(=O)/N=C2/NC(=O)/C(=C/c3ccc(Br)o3)S2)cc1	L major viab 51
COc1ccccc1NC(=O)c1ccc(CSc2ncccn2)cc1	none
